An excerpt weighted towards active compounds, which were near 2.1% of everything screened.
CHRM5 antagonist: antagonists of human muscarinic M5 receptor (CHRM5); P08912; CHO-hM5 cells, Fluo-8 calcium fluorescence, ACh EC80; inhibition, % at 3 µM; actives 0.59% (n = 360,000);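 active means inhibition above a per-plate cutoff, the mean of that plate's test compounds plus 3 SD, cut at about 27% in these data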
Target sequence (P08912 whole entry, looked up): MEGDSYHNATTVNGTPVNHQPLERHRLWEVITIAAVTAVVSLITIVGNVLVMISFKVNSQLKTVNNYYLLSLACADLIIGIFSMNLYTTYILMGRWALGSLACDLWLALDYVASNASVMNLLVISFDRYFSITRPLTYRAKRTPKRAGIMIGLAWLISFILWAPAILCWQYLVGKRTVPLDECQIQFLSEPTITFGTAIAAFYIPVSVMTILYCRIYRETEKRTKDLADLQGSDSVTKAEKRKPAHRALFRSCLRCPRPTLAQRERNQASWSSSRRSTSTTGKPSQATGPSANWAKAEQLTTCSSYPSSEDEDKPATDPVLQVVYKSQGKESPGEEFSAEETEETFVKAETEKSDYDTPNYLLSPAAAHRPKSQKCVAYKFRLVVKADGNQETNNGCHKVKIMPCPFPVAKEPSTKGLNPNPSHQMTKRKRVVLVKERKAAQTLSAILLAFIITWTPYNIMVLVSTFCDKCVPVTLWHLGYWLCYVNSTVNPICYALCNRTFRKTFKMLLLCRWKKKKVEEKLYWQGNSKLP
M1 antag: antagonists of human M1 muscarinic receptor; P11229; CHO-K1 hM1, Fluo-8 calcium fluorescence, ACh EC80 antagonist; inhibition, % at 3 µM; actives 1.3% (n = 360,000);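 active means percent inhibition above its own plate's cutoff, namely the mean of that plate's compound wells plus 3 SD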;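 further: peak over basal fluorescence ratio during 140 s after agonist addition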
CHRM5 agonist: agonists of human muscarinic M5 receptor (CHRM5); P08912; CHO-K1 hM5 cells, Fluo-8 calcium fluorescence; 0% DMSO wells, 100% maximal acetylcholine response; activation, % at 3 µM; actives 0.19% (n = 360,000);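 active means activation above the run's mean over test compounds plus 3 SD, cut at about 23% in these data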;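 further: signal is peak over basal fluorescence ratio across the kinetic read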
CHRM1 agonist: human M1 muscarinic receptor agonism | P11229 | CHO-K1 hM1, Fluo-8 calcium fluorescence, agonist mode; 0% DMSO, 100% acetylcholine EC100 | activation, % at 3 µM | actives 0.33% (n = 360,000) | AID 588814;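 active means activation above the run's mean compound activation plus 3 SD, cut at about 16% in these data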;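 further: peak over basal fluorescence ratio within a 140 s kinetic read after compound addition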
CHRM5 PAM: potentiates acetylcholine response at human M5 receptor | P08912 | CHO-K1 hM5, Fluo-8 calcium, ACh EC20 PAM; 0% = ACh EC20, 100% = ACh EC100 | activation, % at 3 µM | actives 0.3% (n = 360,000);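 active means activation above the run cutoff, the mean activation of all test compounds plus 3 SD, cut at about 18% in these data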
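Assay system: CHO-K1 hM5 cells. Also added: acetylcholine at EC20 concentration, added after compound. Dosing: 3 µM, single dose. Times: compound preincubation 140 s before EC20 acetylcholine addition. Signal: Fluo-8 calcium fluorescence. Measure: % activation relative to EC20 and EC100 ACh responses. Repeats: singlicate, one well per test compound.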
CHRM1 PAM: human CHRM1 positive allosteric modulation | CHO-K1 hM1, Fluo-8 calcium fluorescence, ACh EC20; 0% = ACh EC20, 100% = maximal ACh | activation, % at 3 µM | actives 0.088% (n = 360,000) | AID 588819; in the data active means activation above about 19%, passing the limit was not always enough
Numbers stand for hits; i = inactive.

SMILES | CHRM5 antagonist | M1 antag | CHRM5 agonist | CHRM1 agonist | CHRM5 PAM | CHRM1 PAM
C/C(=N\N1CCN(Cc2ccc(Cl)cc2)CC1)c1ccc(F)cc1 | i | i | i | i | i | i
COC(=O)c1[nH]c2cc(C)ccc2c1NC(=O)CN1CCOCC1 | i | i | i | i | i | i
Cc1occc1C(=O)NNC(=O)Nc1ccc(F)cc1F | i | i | i | i | i | i
CCNC(=O)C1(C)CCCN(Cc2ccc(-c3ccccn3)cc2)C1 (configuration not stated) | i | i | i | i | i | i
COc1ccc(CN2CCN(c3ncnc4scc(-c5ccc(F)cc5)c34)CC2)cc1 | i | i | i | i | i | i
Cc1ccc(Cn2c(SCC(N)=O)nc3c2c(=O)n(C)c(=O)n3C)cc1 | i | i | i | i | i | i
NCCCCCc1nnc(SCC(=O)Nc2cccc(Cl)c2)o1 | i | i | i | i | i | i
O=C(COc1cccnc1[N+](=O)[O-])Nc1ccc2c(c1)CCC2 | i | 36 | i | i | i | i
NCCCCCc1nnc(SCc2ccc(Cl)cc2Cl)o1 | 43.2 | 32.8 | i | i | i | i
CC(C)CCNC(=O)C(C)N(Cc1ccc(F)cc1)C(=O)c1ccc(CN2CCOCC2)o1 (configuration not stated) | i | i | i | i | i | i
COC(=O)c1[nH]c2ccc(C)cc2c1NC(=O)CCN1CCN(Cc2ccc3c(c2)OCO3)CC1 | 33 | 61 | i | i | i | i
O=C1CNC(=O)/C1=C\N1CCN(C(c2ccccc2)c2ccccc2)CC1 | i | 43 | i | i | i | i
CCN(CC)c1ccc(/C=C(/C#N)c2nc3ccccc3[nH]2)c(OC(C)C)c1 | i | 64 | i | 55 | i | i
COC(=O)c1cc(S(=O)(=O)NCCc2ccc(C)cc2)c[nH]1 | i | i | i | i | i | i
COC(=O)c1ccc(NC(=S)N2CCN(C(=O)c3ccco3)CC2)cc1 | i | i | i | i | i | i
O=C(c1ccc2c(c1)OCO2)C1CCCN(Cc2ccccc2OC(F)F)C1 (configuration not stated) | i | 75 | i | i | i | i
C[C@@H]1CC[C@]2(O[C@H](CCO)C[C@@H](O)[C@@H]2O)O1 | i | i | i | i | 25 | i
CCC[N+]1(CC#CC(O)(c2ccccc2)C2CCCCC2)CCCCC1 (configuration not stated) | 99 | 99 | i | i | i | i
Cc1cc2c(cc1C)N(C(=O)CSc1nncn1C)C(C)(C)c1ssc(=S)c1-2 | 34.0 | i | i | i | i | i
COc1ccc(CN(C)C(=O)c2cccc(Oc3ccccc3)c2)c(OC)c1OC | 30 | i | i | i | i | i
Clc1ccccc1OCc1nc(-c2ccc(Br)o2)no1 | i | i | i | i | i | i
CCNc1nc(NCC)nc(SCC(C)=O)n1 | i | i | i | i | i | i
Cc1cc(C)c(O)c(NC(=S)NC(=O)Cc2ccccc2)c1 | i | i | i | 18.9 | i | i
COCCCN1C(=O)C(CC(=O)NC(c2ccccc2)c2ccccc2)CC(C(=O)N2CCOCC2)=C1C (configuration not stated) | i | i | i | i | i | i
CC(Sc1nc(N)cc(=O)[nH]1)C(=O)NC1CCCCC1 (configuration not stated) | i | i | i | i | i | i
SMILES | CHRM5 antagonist | M1 antag | CHRM5 agonist | CHRM1 agonist | CHRM5 PAM | CHRM1 PAM
CC[C@H](C)/C=C(C)/C=C/C(=O)Cc1cc(O)c(C)c(O)c1C=O | i | i | i | i | i | i
O=C(c1ccccc1F)N(Cc1ccccc1)C1CCS(=O)(=O)C1 (configuration not stated) | i | i | i | i | i | i
CC(=O)Nc1ccc(CN2CCCN(C)CC2)cc1 | 30 | i | i | i | i | i
NNC(=O)CCN1CCN(C(c2ccccc2)c2ccccc2)CC1 | i | 61 | i | i | i | i
CCN(CC)CCNC(=O)c1ccc(NC(=O)c2cccc(S(=O)(=O)N(C)C3CCCCC3)c2)cc1 | 97.9 | 99.8 | i | i | i | i
Cc1ccc(C(=O)N(Cc2ccccc2)C(C)(C)C)cc1C | i | 51 | i | i | i | i

Assay outcomes deposited in PubChem by The Scripps Research Institute Molecular Screening Center.
